Results from ChEMBL document CHEMBL5046217, “Discovery of New Imidazo[2,1-b]thiazole Derivatives as Potent Pan-RAF Inhibitors with Promising In Vitro and In Vivo Anti-melanoma Activity” (J Med Chem, 2021).

Assays:
[1] = molecular target: Serine/threonine-protein kinase B-raf (Homo sapiens, UniProt P15056); assay: Inhibition of human wild type BRAF using myelin basic protein as substrate in presence of [gamma-33P]ATP incubated for 40 mins by scintillation counting method
Outline: (§1)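 Radiometric kinase assay run at Reaction Biology. Kinase (5−10 mU) in 25 mM Tris pH 7.5, 0.02 mM EGTA, 10 mM magnesium acetate with 0.66 mg/mL myelin basic protein and [γ-33P]ATP at 1 μM ATP. Reaction started with Mg-ATP and run 40 min at room temperature, then stopped with 3% phosphoric acid. Spotted on P30 filtermat, washed, scintillation counted.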

[2] = molecular target: Serine/threonine-protein kinase B-raf (Homo sapiens, UniProt P15056, V600E); assay: Inhibition of human BRAF V600E mutant using myelin basic protein as substrate in presence of [gamma-33P]ATP incubated for 40 mins by scintillation counting method; outline: as §1
[3] = molecular target: RAF proto-oncogene serine/threonine-protein kinase (Homo sapiens, UniProt P04049); assay: Inhibition of human wild type CRAF using myelin basic protein as substrate in presence of [gamma-33P]ATP incubated for 40 mins by scintillation counting method
[4] = test system: Panel melanoma (Carcinoma cell lines); assay: cells; settings: Homo sapiens, 48 h, read-out: INH
[5] = molecular target: Serine/threonine-protein kinase/endoribonuclease IRE1 (Homo sapiens, UniProt O75460); assay: Inhibition of ERN1 (unknown origin) incubated for 1 hr by qPCR analysis
Outline: (§2)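 Competition binding assay. Kinases were either T7-phage-tagged (grown in an E. coli BL21-derived host) or expressed in HEK-293 cells and DNA-tagged. […] Bound kinase was eluted with non-biotinylated ligand and quantified by qPCR.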

[6] = molecular target: Fibroblast growth factor receptor 1 (Homo sapiens, UniProt P11362); assay: Inhibition of FGFR1 (unknown origin) incubated for 1 hr by qPCR analysis
[7] = molecular target: T1, Receptor-type tyrosine-protein kinase FLT3 (Homo sapiens, UniProt P36888); assay: Inhibition of FLT3 (unknown origin) incubated for 1 hr by qPCR analysis; outline: as §2
T1 sequence (P36888 whole entry): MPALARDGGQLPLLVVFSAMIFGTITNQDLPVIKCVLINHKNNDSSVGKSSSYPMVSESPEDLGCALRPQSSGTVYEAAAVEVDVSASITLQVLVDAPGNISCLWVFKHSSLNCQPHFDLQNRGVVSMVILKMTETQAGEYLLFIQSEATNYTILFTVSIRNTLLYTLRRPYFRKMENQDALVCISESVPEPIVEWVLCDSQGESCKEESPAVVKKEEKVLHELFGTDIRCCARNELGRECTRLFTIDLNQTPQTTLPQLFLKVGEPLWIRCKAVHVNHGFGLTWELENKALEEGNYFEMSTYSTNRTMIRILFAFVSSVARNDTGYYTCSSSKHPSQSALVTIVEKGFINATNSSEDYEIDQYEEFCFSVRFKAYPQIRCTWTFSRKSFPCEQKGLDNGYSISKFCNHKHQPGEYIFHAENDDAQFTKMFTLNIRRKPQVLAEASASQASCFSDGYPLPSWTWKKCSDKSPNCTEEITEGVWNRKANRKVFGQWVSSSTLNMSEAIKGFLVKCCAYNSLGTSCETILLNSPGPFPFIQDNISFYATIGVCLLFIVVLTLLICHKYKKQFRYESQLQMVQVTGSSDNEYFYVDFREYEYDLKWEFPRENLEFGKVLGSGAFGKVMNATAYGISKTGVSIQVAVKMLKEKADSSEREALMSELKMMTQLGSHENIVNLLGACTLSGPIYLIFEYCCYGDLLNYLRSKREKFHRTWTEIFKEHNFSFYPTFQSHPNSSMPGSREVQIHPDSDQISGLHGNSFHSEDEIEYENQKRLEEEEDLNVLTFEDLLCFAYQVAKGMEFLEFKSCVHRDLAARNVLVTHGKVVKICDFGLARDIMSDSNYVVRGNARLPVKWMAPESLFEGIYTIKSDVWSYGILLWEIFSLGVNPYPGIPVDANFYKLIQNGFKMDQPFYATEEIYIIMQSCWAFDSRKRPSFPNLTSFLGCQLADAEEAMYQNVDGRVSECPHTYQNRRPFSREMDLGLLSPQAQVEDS

[8] = molecular target: Homeodomain-interacting protein kinase 1 (Homo sapiens, UniProt Q86Z02); assay: Inhibition of HIPK1 (unknown origin) incubated for 1 hr by qPCR analysis; outline: as §2
[9] = molecular target: Mitogen-activated protein kinase 8 (Homo sapiens, UniProt P45983); assay: Inhibition of MAPK8 (unknown origin) incubated for 1 hr by qPCR analysis; outline: as §2
[10] = molecular target: Mitogen-activated protein kinase 11 (Homo sapiens, UniProt Q15759); assay: Inhibition of MAPK11 (unknown origin) incubated for 1 hr by qPCR analysis; outline: as §2
[11] = molecular target: Mitogen-activated protein kinase 14 (Homo sapiens, UniProt Q16539); assay: Inhibition of MAPK14 (unknown origin) incubated for 1 hr by qPCR analysis; outline: as §2
[12] = molecular target: Mitogen-activated protein kinase kinase kinase 20 (Homo sapiens, UniProt Q9NYL2); assay: Inhibition of ZAK (unknown origin) incubated for 1 hr by qPCR analysis; outline: as §2
Sequence of Mitogen-activated protein kinase kinase kinase 20 (Q9NYL2 whole entry): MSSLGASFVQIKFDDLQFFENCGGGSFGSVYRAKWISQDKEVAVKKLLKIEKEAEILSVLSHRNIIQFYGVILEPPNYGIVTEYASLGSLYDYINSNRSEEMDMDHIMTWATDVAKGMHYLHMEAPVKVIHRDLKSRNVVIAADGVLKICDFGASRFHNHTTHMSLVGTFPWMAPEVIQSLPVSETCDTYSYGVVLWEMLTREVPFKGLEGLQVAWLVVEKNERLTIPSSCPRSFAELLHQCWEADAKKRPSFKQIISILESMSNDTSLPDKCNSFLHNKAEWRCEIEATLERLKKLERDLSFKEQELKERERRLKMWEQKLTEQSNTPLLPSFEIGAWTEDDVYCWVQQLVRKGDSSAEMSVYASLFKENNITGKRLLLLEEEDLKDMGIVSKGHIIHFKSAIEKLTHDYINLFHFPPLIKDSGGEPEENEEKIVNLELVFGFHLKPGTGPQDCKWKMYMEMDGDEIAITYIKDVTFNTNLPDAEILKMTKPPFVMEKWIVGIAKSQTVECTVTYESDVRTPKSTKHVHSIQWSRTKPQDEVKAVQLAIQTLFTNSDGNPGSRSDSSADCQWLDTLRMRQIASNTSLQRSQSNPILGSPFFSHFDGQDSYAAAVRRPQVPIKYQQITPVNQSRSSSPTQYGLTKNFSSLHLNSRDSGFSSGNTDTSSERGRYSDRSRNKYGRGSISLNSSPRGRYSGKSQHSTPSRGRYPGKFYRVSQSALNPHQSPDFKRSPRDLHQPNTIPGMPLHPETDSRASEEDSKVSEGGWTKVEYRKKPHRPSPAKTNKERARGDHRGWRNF

Sequence of Serine/threonine-protein kinase B-raf (Homo sapiens, UniProt P15056) (P15056 whole entry): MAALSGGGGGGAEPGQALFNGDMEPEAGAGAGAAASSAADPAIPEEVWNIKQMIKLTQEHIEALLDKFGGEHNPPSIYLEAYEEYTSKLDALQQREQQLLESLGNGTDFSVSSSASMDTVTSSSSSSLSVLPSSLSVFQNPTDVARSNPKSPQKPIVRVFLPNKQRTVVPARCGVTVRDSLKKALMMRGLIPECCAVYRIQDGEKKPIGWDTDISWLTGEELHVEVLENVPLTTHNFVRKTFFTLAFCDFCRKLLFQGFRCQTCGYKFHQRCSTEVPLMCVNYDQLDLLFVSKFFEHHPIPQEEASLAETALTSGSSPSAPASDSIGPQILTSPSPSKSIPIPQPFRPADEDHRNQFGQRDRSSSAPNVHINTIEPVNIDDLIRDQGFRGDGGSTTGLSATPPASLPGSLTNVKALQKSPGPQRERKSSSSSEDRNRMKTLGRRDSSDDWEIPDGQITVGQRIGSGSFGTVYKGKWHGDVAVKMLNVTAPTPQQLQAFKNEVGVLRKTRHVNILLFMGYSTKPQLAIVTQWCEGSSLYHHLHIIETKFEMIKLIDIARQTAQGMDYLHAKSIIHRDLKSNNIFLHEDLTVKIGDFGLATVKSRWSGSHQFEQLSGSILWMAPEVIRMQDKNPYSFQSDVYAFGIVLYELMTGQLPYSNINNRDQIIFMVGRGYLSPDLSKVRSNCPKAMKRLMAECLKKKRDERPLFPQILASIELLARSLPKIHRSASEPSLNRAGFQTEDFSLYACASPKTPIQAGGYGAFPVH
Sequence of Serine/threonine-protein kinase B-raf (Homo sapiens, UniProt P15056, V600E) (P15056 2-766 V600E limits assumed): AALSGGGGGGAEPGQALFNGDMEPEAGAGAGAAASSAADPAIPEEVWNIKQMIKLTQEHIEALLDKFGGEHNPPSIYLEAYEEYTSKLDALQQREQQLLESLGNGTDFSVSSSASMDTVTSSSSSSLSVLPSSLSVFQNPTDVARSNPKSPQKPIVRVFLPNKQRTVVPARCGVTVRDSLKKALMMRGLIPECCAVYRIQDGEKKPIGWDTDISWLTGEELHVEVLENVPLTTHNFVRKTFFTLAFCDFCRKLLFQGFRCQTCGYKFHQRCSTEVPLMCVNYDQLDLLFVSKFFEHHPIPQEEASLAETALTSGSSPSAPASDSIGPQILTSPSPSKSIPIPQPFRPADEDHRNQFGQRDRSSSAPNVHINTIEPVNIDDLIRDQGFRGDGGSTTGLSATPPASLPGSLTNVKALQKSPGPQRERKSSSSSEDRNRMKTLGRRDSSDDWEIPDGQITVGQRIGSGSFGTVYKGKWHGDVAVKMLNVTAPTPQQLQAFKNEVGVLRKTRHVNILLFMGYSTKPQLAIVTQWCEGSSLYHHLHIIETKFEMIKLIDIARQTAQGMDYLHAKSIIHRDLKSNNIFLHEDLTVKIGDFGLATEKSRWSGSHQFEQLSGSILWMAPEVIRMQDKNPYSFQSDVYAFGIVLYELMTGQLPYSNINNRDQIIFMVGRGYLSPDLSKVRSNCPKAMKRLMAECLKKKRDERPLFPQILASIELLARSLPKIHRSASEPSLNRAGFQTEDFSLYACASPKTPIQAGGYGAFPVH
Sequence of RAF proto-oncogene serine/threonine-protein kinase (P04049 whole entry): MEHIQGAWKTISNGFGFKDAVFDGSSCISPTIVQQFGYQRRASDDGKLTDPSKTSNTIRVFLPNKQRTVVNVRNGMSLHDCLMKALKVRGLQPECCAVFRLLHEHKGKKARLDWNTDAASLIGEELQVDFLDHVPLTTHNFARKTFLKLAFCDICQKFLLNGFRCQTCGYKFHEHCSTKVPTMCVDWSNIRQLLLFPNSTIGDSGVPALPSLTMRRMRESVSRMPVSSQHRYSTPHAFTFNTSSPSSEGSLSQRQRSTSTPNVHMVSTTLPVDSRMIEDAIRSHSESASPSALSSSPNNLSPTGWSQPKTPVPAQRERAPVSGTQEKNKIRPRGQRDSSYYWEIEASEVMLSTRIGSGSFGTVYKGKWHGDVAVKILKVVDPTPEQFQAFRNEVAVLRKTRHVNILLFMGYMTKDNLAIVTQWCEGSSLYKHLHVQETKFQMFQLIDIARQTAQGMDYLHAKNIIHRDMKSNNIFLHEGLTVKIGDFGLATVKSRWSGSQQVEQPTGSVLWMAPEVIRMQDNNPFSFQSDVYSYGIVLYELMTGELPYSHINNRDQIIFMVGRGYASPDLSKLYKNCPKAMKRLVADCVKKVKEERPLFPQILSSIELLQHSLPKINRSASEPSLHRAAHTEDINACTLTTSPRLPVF
Sequence of Mitogen-activated protein kinase 8 (P45983 whole entry): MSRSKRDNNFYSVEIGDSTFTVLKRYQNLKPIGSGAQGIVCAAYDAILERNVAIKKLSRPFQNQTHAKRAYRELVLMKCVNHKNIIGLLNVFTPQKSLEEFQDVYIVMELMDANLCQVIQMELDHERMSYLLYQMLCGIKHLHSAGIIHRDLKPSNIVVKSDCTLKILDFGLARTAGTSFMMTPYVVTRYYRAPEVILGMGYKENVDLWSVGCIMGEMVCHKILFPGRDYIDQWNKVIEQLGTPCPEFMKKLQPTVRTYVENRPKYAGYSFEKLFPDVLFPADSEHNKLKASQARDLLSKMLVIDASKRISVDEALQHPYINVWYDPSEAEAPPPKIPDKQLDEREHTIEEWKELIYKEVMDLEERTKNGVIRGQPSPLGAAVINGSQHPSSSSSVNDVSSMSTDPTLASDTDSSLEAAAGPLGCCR
Sequence of Homeodomain-interacting protein kinase 1 (Q86Z02 whole entry): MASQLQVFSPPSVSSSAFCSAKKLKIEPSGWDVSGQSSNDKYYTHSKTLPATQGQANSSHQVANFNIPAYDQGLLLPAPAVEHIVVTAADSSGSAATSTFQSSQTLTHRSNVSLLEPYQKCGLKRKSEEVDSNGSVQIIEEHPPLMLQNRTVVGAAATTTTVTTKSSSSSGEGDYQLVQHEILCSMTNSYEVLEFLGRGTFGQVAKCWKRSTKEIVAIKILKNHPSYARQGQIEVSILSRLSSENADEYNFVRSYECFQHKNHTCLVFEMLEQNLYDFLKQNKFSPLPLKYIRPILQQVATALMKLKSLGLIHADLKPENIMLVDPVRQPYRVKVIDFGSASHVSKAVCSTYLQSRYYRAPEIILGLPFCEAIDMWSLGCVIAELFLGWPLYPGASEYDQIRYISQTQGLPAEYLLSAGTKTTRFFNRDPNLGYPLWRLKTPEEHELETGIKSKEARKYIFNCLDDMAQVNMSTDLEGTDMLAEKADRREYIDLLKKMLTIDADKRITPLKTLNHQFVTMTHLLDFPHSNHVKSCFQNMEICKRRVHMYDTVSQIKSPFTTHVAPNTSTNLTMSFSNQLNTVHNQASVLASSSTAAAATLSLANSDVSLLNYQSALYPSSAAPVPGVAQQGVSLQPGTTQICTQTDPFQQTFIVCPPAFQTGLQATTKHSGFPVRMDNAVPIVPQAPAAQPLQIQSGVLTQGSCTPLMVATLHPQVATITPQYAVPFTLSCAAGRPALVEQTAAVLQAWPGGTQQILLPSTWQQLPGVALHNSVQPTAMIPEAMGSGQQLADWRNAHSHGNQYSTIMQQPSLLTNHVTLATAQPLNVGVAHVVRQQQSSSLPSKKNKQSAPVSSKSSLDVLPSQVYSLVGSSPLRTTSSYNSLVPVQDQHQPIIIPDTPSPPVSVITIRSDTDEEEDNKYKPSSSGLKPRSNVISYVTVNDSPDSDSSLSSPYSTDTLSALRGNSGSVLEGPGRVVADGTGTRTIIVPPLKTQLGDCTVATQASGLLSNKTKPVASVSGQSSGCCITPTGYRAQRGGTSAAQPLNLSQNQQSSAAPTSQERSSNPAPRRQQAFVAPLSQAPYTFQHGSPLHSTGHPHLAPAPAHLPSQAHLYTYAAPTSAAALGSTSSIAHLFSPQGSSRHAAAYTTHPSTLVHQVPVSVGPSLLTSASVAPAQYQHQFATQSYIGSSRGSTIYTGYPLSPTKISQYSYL
Sequence of Mitogen-activated protein kinase 11 (Q15759 whole entry): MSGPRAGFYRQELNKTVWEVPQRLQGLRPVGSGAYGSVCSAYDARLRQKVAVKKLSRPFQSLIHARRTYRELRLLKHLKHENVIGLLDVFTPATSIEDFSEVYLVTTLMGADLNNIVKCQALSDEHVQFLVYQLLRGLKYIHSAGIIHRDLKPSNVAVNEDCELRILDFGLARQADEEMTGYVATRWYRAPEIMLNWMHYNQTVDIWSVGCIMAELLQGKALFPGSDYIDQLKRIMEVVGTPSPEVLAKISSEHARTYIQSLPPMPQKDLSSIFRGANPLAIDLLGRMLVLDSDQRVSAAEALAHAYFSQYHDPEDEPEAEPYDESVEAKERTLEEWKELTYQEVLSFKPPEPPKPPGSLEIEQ

Row | IC50 [1] | IC50 [2] | IC50 [3] | Compound | further results
1 | 430 nM | 90.3 nM | 95.2 nM | COc1cccc(-c2nc3sccn3c2-c2ccnc(NCCCNS(=O)(=O)c3ccc(F)cc3)n2)c1 | inhibition at 10 µM [4]: 101%
2 | 299 nM | 66.1 nM | 98.3 nM | COc1ccc(S(=O)(=O)NCCCNc2nccc(-c3c(-c4ccccc4)nc4sccn34)n2)cc1 | –
3 | 11.2 nM | 9.57 nM | 9.98 nM | CC(C)(C)OC(=O)N1CCCN(CCNc2nccc(-c3c(-c4cccc(O)c4)nc4sccn34)n2)S1(=O)=O | –
4 | 11300 nM | 21300 nM | 16500 nM | Cc1ccc(S(=O)(=O)NCCNc2nccc(-c3c(-c4ccc(O)cc4)nc4sccn34)n2)cc1 | –
5 | 522 nM | 115 nM | 100 nM | COc1cccc(-c2nc3sccn3c2-c2ccnc(NCCNS(=O)(=O)c3ccc(F)cc3)n2)c1 | –
6 | 842 nM | 165 nM | 172 nM | COc1cccc(-c2nc3sccn3c2-c2ccnc(NCCCNS(=O)(=O)c3ccc4ccccc4c3)n2)c1 | –
7 | 9890 nM | 26300 nM | 24300 nM | COc1ccc(-c2nc3sccn3c2-c2ccnc(NCCNS(=O)(=O)c3ccc(OC)cc3)n2)cc1 | –
8 | 6.12 nM | 1.51 nM | 2.52 nM | COc1cccc(-c2nc3sccn3c2-c2ccnc(NCCN3CCN(C)S3(=O)=O)n2)c1 | –
9 | 894 nM | 168 nM | 209 nM | COc1cccc(-c2nc3sccn3c2-c2ccnc(NCCCNS(=O)(=O)c3ccc(C)cc3)n2)c1 | –
10 | 9710 nM | 25100 nM | 19400 nM | O=S(=O)(NCCNc1nccc(-c2c(-c3ccc(O)cc3)nc3sccn23)n1)c1ccc(O)cc1 | –
11 | 64 nM | 55 nM | 62 nM | Cc1ccc(S(=O)(=O)NCCNc2nccc(-c3c(-c4cccc(O)c4)nc4sccn34)n2)cc1 | –
12 | 35 nM | 19 nM | 21 nM | O=S(=O)(NCCNc1nccc(-c2c(-c3cccc(O)c3)nc3sccn23)n1)c1ccccc1 | –
13 | 9.56 nM | 5.21 nM | 7.21 nM | O=S1(=O)NCCCN1CCNc1nccc(-c2c(-c3cccc(O)c3)nc3sccn23)n1 | –
14 | 526 nM | 102 nM | 111 nM | COc1cccc(-c2nc3sccn3c2-c2ccnc(NCCCNS(=O)(=O)c3cccc(F)c3)n2)c1 | IC50 [5]: 15600 nM; IC50 [6]: 11800 nM; IC50 [7]: 2980 nM; IC50 [8]: 3840 nM; IC50 [9]: 360 nM; IC50 [10]: 95 nM; IC50 [11]: 88 nM; IC50 [12]: 11300 nM
15 | 8.26 nM | 2.62 nM | 2.33 nM | COc1cccc(-c2nc3sccn3c2-c2ccnc(NCCN3CCCN(C)S3(=O)=O)n2)c1 | –
16 | – | – | 142 nM | COc1cccc(-c2nc3sccn3c2-c2ccnc(NCCNS(=O)(=O)c3ccc(C(F)(F)F)cc3)n2)c1 | IC50 [5]: > 20000 nM; IC50 [6]: 15600 nM; IC50 [7]: 2170 nM; IC50 [8]: 4580 nM; IC50 [9]: 420 nM; IC50 [10]: 120 nM; IC50 [11]: 98 nM; IC50 [12]: 8110 nM
17 | 941 nM | 120 nM | 220 nM | COc1cccc(-c2nc3sccn3c2-c2ccnc(NCCNS(=O)(=O)c3ccccc3)n2)c1 | –
18 | 15.5 nM | 7.25 nM | 3.91 nM | O=S1(=O)N(CCNc2nccc(-c3c(-c4cccc(O)c4)nc4sccn34)n2)CCN1Cc1ccccc1 | –
19 | 10.3 nM | 6.35 nM | 4.26 nM | CC1(C)CN(CCNc2nccc(-c3c(-c4cccc(O)c4)nc4sccn34)n2)S(=O)(=O)N1 | inhibition at 10 µM [4]: 79.7%
20 | 7.25 nM | 4.56 nM | 6.32 nM | O=S1(=O)NCCN1CCNc1nccc(-c2c(-c3cccc(O)c3)nc3sccn23)n1 | –

Row | IC50 [1] | IC50 [2] | IC50 [3] | Compound | further results
21 | 623 nM | 89.3 nM | 251 nM | Cc1ccc(S(=O)(=O)NCCNc2nccc(-c3c(-c4ccccc4)nc4sccn34)n2)cc1 | –
22 | 375 nM | 69.1 nM | 112 nM | O=S(=O)(NCCNc1nccc(-c2c(-c3ccccc3)nc3sccn23)n1)c1ccc(F)cc1 | –
23 | 29 nM | 20 nM | 23 nM | O=S(=O)(NCCCNc1nccc(-c2c(-c3cccc(O)c3)nc3sccn23)n1)c1ccccc1 | –
24 | 17.3 nM | 8.36 nM | 4.32 nM | COc1cccc(-c2nc3sccn3c2-c2ccnc(NCCN3CCN(Cc4ccccc4)S3(=O)=O)n2)c1 | –
25 | 13.7 nM | 8.65 nM | 5.63 nM | COc1cccc(-c2nc3sccn3c2-c2ccnc(NCCN3CC(C)(C)NS3(=O)=O)n2)c1 | –
26 | 18 nM | 9 nM | 13 nM | Cc1ccc(S(=O)(=O)NCCCNc2nccc(-c3c(-c4cccc(O)c4)nc4sccn34)n2)cc1 | –
27 | 561 nM | 112 nM | 106 nM | COc1cccc(-c2nc3sccn3c2-c2ccnc(NCCNS(=O)(=O)c3cccc(F)c3)n2)c1 | –
28 | 9210 nM | 13200 nM | 32200 nM | COc1ccc(-c2nc3sccn3c2-c2ccnc(NCCNS(=O)(=O)c3ccc(F)cc3)n2)cc1 | –
29 | 589 nM | 156 nM | 164 nM | COc1ccc(S(=O)(=O)NCCCNc2nccc(-c3c(-c4cccc(OC)c4)nc4sccn34)n2)cc1 | –
30 | 721 nM | 109 nM | 129 nM | COc1cccc(-c2nc3sccn3c2-c2ccnc(NCCCNS(=O)(=O)c3ccccc3)n2)c1 | –
31 | 987 nM | 177 nM | 163 nM | COc1cccc(-c2nc3sccn3c2-c2ccnc(NCCNS(=O)(=O)c3ccc(C)cc3)n2)c1 | –
32 | 97 nM | 65 nM | 75 nM | O=S(=O)(NCCNc1nccc(-c2c(-c3ccccc3)nc3sccn23)n1)c1ccc(O)cc1 | –
33 | 521 nM | 85.3 nM | 201 nM | Cc1ccc(S(=O)(=O)NCCCNc2nccc(-c3c(-c4ccccc4)nc4sccn34)n2)cc1 | –
34 | 20800 nM | > 35000 nM | 28900 nM | COc1ccc(-c2nc3sccn3c2-c2ccnc(NCCNS(=O)(=O)c3cccc4ccccc34)n2)cc1 | –
35 | 18.1 nM | 9.96 nM | 7.22 nM | COc1cccc(-c2nc3sccn3c2-c2ccnc(NCCN3CCCNS3(=O)=O)n2)c1 | –
36 | 20.3 nM | 10.5 nM | 5.61 nM | COc1cccc(-c2nc3sccn3c2-c2ccnc(NCCN3CCNS3(=O)=O)n2)c1 | –
37 | 745 nM | 160 nM | 151 nM | COc1ccc(S(=O)(=O)NCCNc2nccc(-c3c(-c4cccc(OC)c4)nc4sccn34)n2)cc1 | –
38 | 276 nM | 57.7 nM | 87.8 nM | O=S(=O)(NCCCNc1nccc(-c2c(-c3ccccc3)nc3sccn23)n1)c1ccc(F)cc1 | inhibition at 10 µM [4]: 59.7%
39 | 23.3 nM | 12.6 nM | 11.2 nM | COc1cccc(-c2nc3sccn3c2-c2ccnc(NCCN3CCCN(C(=O)OC(C)(C)C)S3(=O)=O)n2)c1 | –
